From ChEMBL document CHEMBL2390929, “New nitric oxide donating 1,2,4-triazole/oxime hybrids: synthesis, investigation of anti-inflammatory, ulceroginic liability and antiproliferative activities” (Bioorg Med Chem, 2013)

Experiments:
Hs-578T = assay: Cytotoxicity against human Hs578T cells assessed as cell growth at 10^-5 M after 48 hrs by SRB assay; type: functional; conditions: read-out: Activity
Summary of the method: (§1)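 NCI 60-cell-line primary one-dose screen across nine tumour subpanels. Compound added at a single concentration of 10^-5 M and cultures incubated 48 h. Endpoint was sulforhodamine B protein staining read spectrophotometrically, with growth expressed as percent of untreated control cells.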

BT-549 = assay: Cytotoxicity against human BT549 cells assessed as cell growth at 10^-5 M after 48 hrs by SRB assay; type: functional; conditions: BT-549, 48 h, read-out: Activity; summary of the method: as §1
DU-145 = assay: Cytotoxicity against human DU145 cells assessed as cell growth at 10^-5 M after 48 hrs by SRB assay; type: functional; conditions: DU-145, 48 h, read-out: Activity; summary of the method: as §1
CAKI-1 = assay: Cytotoxicity against human CAKI-1 cells assessed as cell growth at 10^-5 M after 48 hrs by SRB assay; type: functional; conditions: CAKI-1, 48 h, read-out: Activity; summary of the method: as §1
A498 = assay: Cytotoxicity against human A498 cells assessed as cell growth at 10^-5 M after 48 hrs by SRB assay; type: functional; conditions: A498, 48 h, read-out: Activity; summary of the method: as §1
786-0 = assay: Cytotoxicity against human 786-0 cells assessed as cell growth at 10^-5 M after 48 hrs by SRB assay; type: functional; conditions: 786-0, 48 h, read-out: Activity; summary of the method: as §1
NCI/ADR-RES = assay: Cytotoxicity against human NCI/ADR-RES cells assessed as cell growth at 10^-5 M after 48 hrs by SRB assay; type: functional; conditions: read-out: Activity; summary of the method: as §1
SK-OV-3 = assay: Cytotoxicity against human SKOV3 cells assessed as cell growth at 10^-5 M after 48 hrs by SRB assay; type: functional; conditions: SK-OV-3, 48 h, read-out: Activity
Summary of the method: (§2)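 NCI-60 one-dose screen across nine tumour subpanels. Each agent added once at 10^-5 M, cultures incubated 48 h. Endpoint is sulforhodamine B protein staining read spectrophotometrically. Output is percent growth of treated cells relative to untreated controls.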

OVCAR-8 = assay: Cytotoxicity against human OVCAR8 cells assessed as cell growth at 10^-5 M after 48 hrs by SRB assay; type: functional; conditions: OVCAR-8, 48 h, read-out: Activity; summary of the method: as §1
OVCAR-5 = assay: Cytotoxicity against human OVCAR5 cells assessed as cell growth at 10^-5 M after 48 hrs by SRB assay; type: functional; conditions: OVCAR-5, 48 h, read-out: Activity; summary of the method: as §1
UACC-62 = assay: Cytotoxicity against human UACC62 cells assessed as cell growth at 10^-5 M after 48 hrs by SRB assay; type: functional; conditions: UACC-62, 48 h, read-out: Activity; summary of the method: as §2
IGROV-1 = assay: Cytotoxicity against human IGROV1 cells assessed as cell growth at 10^-5 M after 48 hrs by SRB assay; type: functional; conditions: IGROV-1, 48 h, read-out: Activity; summary of the method: as §1
SK-MEL-2 = assay: Cytotoxicity against human SK-MEL-2 cells assessed as cell growth at 10^-5 M after 48 hrs by SRB assay; type: functional; conditions: SK-MEL-2, 48 h, read-out: Activity; summary of the method: as §1
SK-MEL-28 = assay: Cytotoxicity against human SK-MEL-28 cells assessed as cell growth at 10^-5 M after 48 hrs by SRB assay; type: functional; conditions: SK-MEL-28, 48 h, read-out: Activity; summary of the method: as §2
Malme-3M = assay: Cytotoxicity against human MALME-3M cells assessed as cell growth at 10^-5 M after 48 hrs by SRB assay; type: functional; conditions: read-out: Activity; summary of the method: as §1
U-251 = assay: Cytotoxicity against human U251 cells assessed as cell growth at 10^-5 M after 48 hrs by SRB assay; type: functional; conditions: U-251, 48 h, read-out: Activity; summary of the method: as §2
SW-620 = assay: Cytotoxicity against human SW620 cells assessed as cell growth at 10^-5 M after 48 hrs by SRB assay; type: functional; conditions: SW-620, 48 h, read-out: Activity; summary of the method: as §2
HCC 2998 = assay: Cytotoxicity against human HCC2998 cells assessed as cell growth at 10^-5 M after 48 hrs by SRB assay; type: functional; conditions: HCC 2998, 48 h, read-out: Activity; summary of the method: as §1
NCI-H522 = assay: Cytotoxicity against human NCI-H522 cells assessed as cell growth at 10^-5 M after 48 hrs by SRB assay; type: functional; conditions: NCI-H522, 48 h, read-out: Activity; summary of the method: as §1
NCI-H460 = assay: Cytotoxicity against human NCI-H460 cells assessed as cell growth at 10^-5 M after 48 hrs by SRB assay; type: functional; conditions: NCI-H460, 48 h, read-out: Activity; summary of the method: as §1
NCI-H23 = assay: Cytotoxicity against human NCI-H23 cells assessed as cell growth at 10^-5 M after 48 hrs by SRB assay; type: functional; conditions: NCI-H23, 48 h, read-out: Activity; summary of the method: as §1
SR = assay: Cytotoxicity against human SR cells assessed as cell growth at 10^-5 M after 48 hrs by SRB assay; type: functional; conditions: read-out: Activity; summary of the method: as §2
A549 = assay: Cytotoxicity against human A549 cells assessed as cell growth at 10^-5 M after 48 hrs by SRB assay; type: functional; conditions: A549, 48 h, read-out: Activity; summary of the method: as §1
K562 = assay: Cytotoxicity against human K562 cells assessed as cell growth at 10^-5 M after 48 hrs by SRB assay; type: functional; conditions: K562, 48 h, read-out: Activity; summary of the method: as §1
MOLT-4 = assay: Cytotoxicity against human MOLT4 cells assessed as cell growth at 10^-5 M after 48 hrs by SRB assay; type: functional; conditions: MOLT-4, 48 h, read-out: Activity; summary of the method: as §1
Rattus norvegicus [1] = assay: Gastrointestinal toxicity in albino rat assessed as ulcer index at 0.28 mmol/kg, po (reference value: 0.60 +/- 0.05); type: organism-based; conditions: in vivo
Rattus norvegicus [2] = assay: Antiinflammatory activity in albino rat assessed as inhibition of carrageenan-induced paw edema at 0.28 mmol/kg, po after 5 hrs relative to control; type: functional
Summary of the method: (§3)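 Adult male albino rats (120–140 g), four per group, fasted 24 h with water allowed. Test agent suspended in 0.5% w/v aqueous CMC and given orally at 0.28 mmol/kg; controls received CMC alone. After 30 min, 0.1 mL fresh 1% carrageenan in saline was injected subplantar into the right hind paw and saline into the left. Paw thickness was measured by Vernier caliper; % inhibition = [(VR−VL)control − (VR−VL)treated]/(VR−VL)control ×100. Mean ± SEM, one-way ANOVA.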

Rattus norvegicus [3] = assay: Antiinflammatory activity in albino rat assessed as inhibition of carrageenan-induced paw edema at 0.28 mmol/kg, po after 4 hrs relative to control; type: functional; summary of the method: as §3
[4] = Induction of nitric oxide release in phosphate buffer at pH 7.4 at 0.1 mM after 6 hrs by Griess method in presence of 0.5 mM of N-acetylcysteine; type: physicochemical; conditions: pH 7.4, 6 h, 100 µM
Summary of the method: (§4)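 Compound in DMF diluted to final 10^-4 M in 1:1 50 mM phosphate buffer pH 7.4/MeOH with 5×10^-4 M N-acetylcysteine, 37 °C. Aliquot mixed with Griess reagent, 10 min at room temperature, A546 read. Nitrite quantified against sodium nitrite standards (10–80 nmol/mL); NO expressed as mol/mol. n = 4 reaction mixtures per compound.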

[5] = Induction of nitric oxide release in phosphate buffer at pH 7.4 at 0.1 mM after 4 hrs by Griess method in presence of 0.5 mM of N-acetylcysteine; type: physicochemical; conditions: pH 7.4, 4 h, 100 µM; summary of the method: as §4

Compound	growth at 10 µM (Hs-578T) [%]	growth at 10 µM (BT-549) [%]	growth at 10 µM (DU-145) [%]	growth at 10 µM (CAKI-1) [%]	growth at 10 µM (A498) [%]	growth at 10 µM (786-0) [%]	growth at 10 µM (NCI/ADR-RES) [%]	growth at 10 µM (SK-OV-3) [%]	growth at 10 µM (OVCAR-8) [%]	growth at 10 µM (OVCAR-5) [%]	growth at 10 µM (UACC-62) [%]	growth at 10 µM (IGROV-1) [%]	growth at 10 µM (SK-MEL-2) [%]	growth at 10 µM (SK-MEL-28) [%]	growth at 10 µM (Malme-3M) [%]	growth at 10 µM (U-251) [%]	growth at 10 µM (SW-620) [%]	growth at 10 µM (HCC 2998) [%]	growth at 10 µM (NCI-H522) [%]	growth at 10 µM (NCI-H460) [%]	other results
CCn1c(SC/C(=N/O)c2ccccc2)nnc1-c1ccc(OC)c(OC)c1	92.6	134	112	102	92.3	115	103	96.4	104	107	95.5	106	105	103	94.8	101	106	104	89.4	105	growth at 10 µM (NCI-H23): 102%; growth at 10 µM (SR): 95.4%; growth at 10 µM (A549): 95.7%; growth at 10 µM (K562): 93.4%; growth at 10 µM (MOLT-4): 87.4%; UI (Rattus norvegicus [1]): 1.58; inhibition in vivo at 280 µmol/kg (Rattus norvegicus [2]): 71%; inhibition in vivo at 280 µmol/kg (Rattus norvegicus [3]): 82%; Activity [4]: 0.2 mol/mol; Activity [5]: 0.24 mol/mol
O/N=C(/CSc1nnc(-c2ccccc2)n1-c1ccccc1)c1ccccc1	82.9	111	99.2	85.4	49.5	109	100	103	93.2	125	87.7	108	101	118	100	82.3	98.8	121	98.5	97.3	growth at 10 µM (NCI-H23): 103%; growth at 10 µM (SR): 92.8%; growth at 10 µM (A549): 88.6%; growth at 10 µM (K562): 74.6%; growth at 10 µM (MOLT-4): 84.8%; UI (Rattus norvegicus [1]): 2.53; inhibition in vivo at 280 µmol/kg (Rattus norvegicus [2]): 75%; inhibition in vivo at 280 µmol/kg (Rattus norvegicus [3]): 79%; Activity [4]: 0.09 mol/mol; Activity [5]: 0.13 mol/mol
COc1ccc(-c2nnc(SC/C(=N/O)c3ccccc3)n2-c2ccccc2)cc1	107	90.5	119	96.5	73.8	93.3	97.9	111	102	109	94.3	101	106	117	96.5	98.6	114	112	81.6	106	growth at 10 µM (NCI-H23): 106%; growth at 10 µM (SR): 75.9%; growth at 10 µM (A549): 85%; growth at 10 µM (K562): 82.1%; growth at 10 µM (MOLT-4): 70.3%; UI (Rattus norvegicus [1]): 7.57; inhibition in vivo at 280 µmol/kg (Rattus norvegicus [2]): 73%; inhibition in vivo at 280 µmol/kg (Rattus norvegicus [3]): 80%; Activity [4]: 0.12 mol/mol; Activity [5]: 0.15 mol/mol
